The source made the active and inactive calls.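 Rule for the calls, unless noted: active = viability at or below 10% of carrier control in both of two separate runs; inconclusive = viability at or below 10% in only one of the two runs; inactive = the rest.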
Columns and labels:
[1] = reducers of endogenous Her2 protein level, primary screen, SKBR3 breast tumor cells, AlphaScreen, ATP viability (AID 461;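 active = Her2 level under about 52% in both replicate screens, with viability over 70% of control, limit read from the data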;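 for Her2 level: lower value means less Her2 protein in the cells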;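 for viability: percent of carrier control wells set as 100% viability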); settings: 18-24 h, measured here: SKBR3 viability, ATP luminescence, at 10 µM
[2] = target: Receptor tyrosine-protein kinase erbB-2 (Homo sapiens) (UniProt P04626); test: as above; settings: 18-24 h, at 10 µM, stronger effect = lower value
[3] = SK-BR-3 cell growth inhibitors, pilot screen, 24 h, human (AID 572); settings: SK-BR-3 viability, CellTiter-Glo luminescence, at 10 µM, stronger effect = lower value;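 note: compound exposure lasted between 18 and 24 h rather than exactly 24 h; 100% = carrier-treated control wells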
[4] = HUVEC growth inhibition – cell-based, human, primary screen (AID 575;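 active = viability at or below 30% in both replicate assays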;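 note: 100% = median of untreated cell wells with 0.1% DMSO on each plate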); settings: HUVEC proliferation, CellTiter-Glo luminescence, 72 h; at 10 µM; stronger effect = lower value
How it was run: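 Timing: 72 h treatment at 37 °C; material: HUVEC primary cells; technique: CellTiter-Glo luminescence measuring cellular ATP; controls: vehicle and MePR control wells; measure: percent of median DMSO-control luminescence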

[5] = growth inhibitors of H69AR lung tumor, primary screen, human, duplicate replicates (AID 580;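 active = viability at or under a set limit in both replicates, limit being median viability minus 3 SD, cut at about 48% in these data, passing the limit was not always enough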;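 note: 100% = mean luminescence of untreated wells and 0% = no signal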); settings: H69AR lung tumor cells viability, ATP luminescence, 72 h; at 10 µM; stronger effect = lower value
[6] = reversal of MRP1-mediated doxorubicin resistance, pilot screen, H69AR cells, doxorubicin co-treatment (AID 601;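 active = viability loss from added drug above about 55%, and viability with drug at most 40%, in both replicates, limit read from the data, passing the limit was not always enough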); settings: CellTiter-Glo, 72 h, at 10 µM; for differential viability (reversal): stronger effect = higher value
[7] = 384-well plate pilot, post-Golgi transport modulator project, inhibition of yeast transport mutant growth (AID 636; in the data active = inhibition above about 31%); settings: absorbance 615 nm, about 18 h, stronger effect = higher value
[8] = growth suppression of yeast trafficking mutant, preliminary HTS, modulators of trafficking downstream of Golgi apparatus project, 1536-format plate, OD 615 nm (AID 637; in the data active = inhibition above about 30%); settings: yeast transport mutant growth, absorbance 615 nm, 18 h; stronger effect = higher value
[9] = H69AR cells + 2 uM doxorubicin, measured here: viability with 2 uM doxorubicin, stronger effect = lower value
[10] = H69AR cells, compound alone cytotoxicity

Chain of Receptor tyrosine-protein kinase erbB-2 (Homo sapiens) (P04626 whole entry, looked up): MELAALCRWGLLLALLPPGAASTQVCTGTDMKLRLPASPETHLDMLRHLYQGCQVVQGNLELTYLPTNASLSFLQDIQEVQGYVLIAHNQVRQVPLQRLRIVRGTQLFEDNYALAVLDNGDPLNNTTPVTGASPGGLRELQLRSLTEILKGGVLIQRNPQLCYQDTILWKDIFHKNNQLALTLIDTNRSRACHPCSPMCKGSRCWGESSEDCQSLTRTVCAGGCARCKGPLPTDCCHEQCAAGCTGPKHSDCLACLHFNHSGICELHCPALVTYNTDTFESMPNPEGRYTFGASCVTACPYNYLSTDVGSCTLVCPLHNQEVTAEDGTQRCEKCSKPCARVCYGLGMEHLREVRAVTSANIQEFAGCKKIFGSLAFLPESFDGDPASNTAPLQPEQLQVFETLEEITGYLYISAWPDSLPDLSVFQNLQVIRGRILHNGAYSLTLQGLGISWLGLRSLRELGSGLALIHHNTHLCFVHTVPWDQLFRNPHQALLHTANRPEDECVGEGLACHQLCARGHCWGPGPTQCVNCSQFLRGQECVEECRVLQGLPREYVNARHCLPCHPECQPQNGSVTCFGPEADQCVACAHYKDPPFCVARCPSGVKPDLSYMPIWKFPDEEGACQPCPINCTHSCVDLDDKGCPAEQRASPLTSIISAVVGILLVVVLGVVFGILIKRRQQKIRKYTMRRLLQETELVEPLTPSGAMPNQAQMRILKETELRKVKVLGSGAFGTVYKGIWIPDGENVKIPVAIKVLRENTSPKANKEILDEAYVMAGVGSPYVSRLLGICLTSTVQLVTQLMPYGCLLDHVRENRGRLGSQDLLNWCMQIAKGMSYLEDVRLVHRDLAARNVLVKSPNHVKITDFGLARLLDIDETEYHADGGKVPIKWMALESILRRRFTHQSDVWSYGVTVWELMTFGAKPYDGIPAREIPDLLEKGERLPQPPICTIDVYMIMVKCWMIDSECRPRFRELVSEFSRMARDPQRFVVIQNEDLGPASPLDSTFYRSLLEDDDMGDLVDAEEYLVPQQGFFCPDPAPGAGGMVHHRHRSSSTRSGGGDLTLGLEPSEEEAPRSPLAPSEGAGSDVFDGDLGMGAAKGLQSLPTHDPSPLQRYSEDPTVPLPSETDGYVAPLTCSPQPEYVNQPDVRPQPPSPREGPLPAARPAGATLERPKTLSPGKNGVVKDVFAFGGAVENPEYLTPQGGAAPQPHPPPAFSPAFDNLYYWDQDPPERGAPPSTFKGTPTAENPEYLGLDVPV

Row | SMILES | viability [1] [%] | Her2 level [2] | viability [3] | viability [4] | viability [5] | differential viability (reversal) ([6]; H69AR cells + 2 uM doxorubicin) | viability [6, 9] [%] | viability [6, 10] [%] | inhibition [7] | inhibition [8]
1 | COc1ccc2c(c1)C(=NO)c1cc(OC)ccc1-2 | 120 | 61.5% (inactive) | 120% (inactive) | 58.5% (inactive) | 83.8% (inactive) | -6.16% (inactive) | 90 | 83.8 | -8.24% (inactive) | 2% (inactive)
2 | CCN(CC)c1ccc(-c2c(C#N)c(N)nc(OC)c2C#N)cc1 | 75.5 | 88.5% (inactive) | 75.5% (inactive) | 81.3% (inactive) | 79.4% (inactive) | -4.16% (inactive) | 83.5 | 79.4 | -1.17% (inactive) | -8.36% (inactive)
3 | Cc1cc(-c2ccccc2)c2nncn2n1 | 106 | 96% (inactive) | 106% (inactive) | 116% (inactive) | 89.9% (inactive) | 5.82% (inactive) | 84.1 | 89.9 | -8.27% (inactive) | 2.42% (inactive)
4 | CC(C)C1Cc2c(C#N)c(N)sc(=S)c2CO1 (stereo not given) | 85 | 108% (inactive) | 85% (inactive) | 64.2% (inactive) | 93.9% (inactive) | -2.34% (inactive) | 96.2 | 93.9 | -4.03% (inactive) | -2.13% (inactive)
5 | c1ccc(CC2CCN(c3nc4ccccc4n4nnnc34)CC2)cc1 | 84 | 86% (inactive) | 84% (inactive) | 88.6% (inactive) | 81.5% (inactive) | 8.36% (inactive) | 73.2 | 81.5 | 0% (inactive) | 1.5% (inactive)
6 | Cc1nc(=S)n(-c2ccccc2)[nH]1 | 104 | 107% (inactive) | 104% (inactive) | 107% (inactive) | 107% (inactive) | 2.28% (inactive) | 105 | 107 | -3.2% (inactive) | -9.35% (inactive)
7 | CC(C)Oc1ccc(-c2nn(-c3ccccc3)cc2/C=c2\sc3ncnn3c2=O)cc1 | 84 | 106% (inactive) | 84% (inactive) | 71.5% (inactive) | 98.1% (inactive) | 8.19% (inactive) | 89.9 | 98.1 | 5.92% (inactive) | -1.82% (inactive)
8 | CCOc1cccc(C(=O)Nc2cccc(-c3nc4ncccc4o3)c2C)c1 | 99 | 75.5% (inactive) | 99% (inactive) | 81.5% (inactive) | 75.6% (inactive) | -12.9% (inactive) | 88.5 | 75.6 | -0.39% (inactive) | -0.97% (inactive)
9 | O=C(Cn1nc(-c2ccc3c(c2)OCCO3)ccc1=O)Nc1ccc(N2CCOCC2)cc1 | 94 | 108% (inactive) | 94% (inactive) | 112% (inactive) | 110% (inactive) | 16.4% (inactive) | 93.2 | 110 | -3.03% (inactive) | 0.17% (inactive)
10 | O=C(Nc1cccc(C(=O)N2CCOCC2)c1)c1cccnc1 | 99.5 | 118% (inactive) | 99.5% (inactive) | 91% (inactive) | 91.2% (inactive) | -9.23% (inactive) | 100 | 91.2 | -6.18% (inactive) | -3.11% (inactive)
11 | Cn1c(=O)c2c(nc(NCc3ccc4c(c3)OCO4)n2Cc2ccccc2F)n(C)c1=O | 82 | 60% (inactive) | 82% (inactive) | 105% (inactive) | 76% (inactive) | -8.01% (inactive) | 84 | 76 | -3.65% (inactive) | 7.3% (inactive)
12 | CCOC(=O)Cn1c(N2CCOCC2)nc2c1c(=O)[nH]c(=O)n2C | 106 | 85.5% (inactive) | 106% (inactive) | 89.7% (inactive) | 88.1% (inactive) | -0.31% (inactive) | 88.4 | 88.1 | -3.95% (inactive) | -6.83% (inactive)
13 | C=CCNC(=O)c1cc(-c2ccccc2O)on1 | 97 | 82.5% (inactive) | 97% (inactive) | 99.1% (inactive) | 86.7% (inactive) | 0.065% (inactive) | 86.7 | 86.7 | 2.18% (inactive) | 4.17% (inactive)
14 | CCOc1ccc(C(=O)N(CN2CCCC2=O)c2ccc(C)cc2)cc1 | 125 | 114% (inactive) | 125% (inactive) | 116% (inactive) | 95.1% (inactive) | 7.87% (inactive) | 87.2 | 95.1 | -6% (inactive) | 1.94% (inactive)
15 | Cc1ccc(-c2c3c(=O)n(C)c(=O)n(C)c3cn2CCCN2CCOCC2)cc1 | 144 | 102% (inactive) | 144% (inactive) | 103% (inactive) | 77.8% (inactive) | -4.19% (inactive) | 82 | 77.8 | -7.5% (inactive) | -0.95% (inactive)
16 | O=C(O)C1CC=CCC1C(=O)NCc1ccccc1 (stereo not given) | 106 | 87% (inactive) | 106% (inactive) | 91.1% (inactive) | 92.2% (inactive) | -3.77% (inactive) | 96 | 92.2 | -4.4% (inactive) | -2.38% (inactive)

Row | SMILES | viability [1] [%] | Her2 level [2] | viability [3] | viability [4] | viability [5] | differential viability (reversal) ([6]; H69AR cells + 2 uM doxorubicin) | viability [6, 9] [%] | viability [6, 10] [%] | inhibition [7] | inhibition [8]
17 | O=C(COC(=O)c1ccc(S(=O)(=O)Nc2ccccc2)cc1)NCCN1C(=O)CSC1=O | 107 | 108% (inactive) | 107% (inactive) | 100% (inactive) | 95.3% (inactive) | 9.27% (inactive) | 86 | 95.3 | -5.07% (inactive) | -3.93% (inactive)
18 | CCOC(=O)N1CCN(c2c(NCC3CCN(Cc4cccc(C)c4)CC3)c(=O)c2=O)CC1 | 102 | 89.5% (inactive) | 102% (inactive) | 81.7% (inactive) | 107% (inactive) | 15% (inactive) | 92.2 | 107 | -2% (inactive) | 2.95% (inactive)
19 | COc1ccc(NC(=O)Nc2cc(C)ccc2OC)cc1 | 101 | 109% (inactive) | 101% (inactive) | 96.1% (inactive) | 93.6% (inactive) | -4.12% (inactive) | 97.7 | 93.6 | 1.18% (inactive) | -3.11% (inactive)
20 | Cc1ccccc1CNS(=O)(=O)c1ccc2c(c1)OCCO2 | 95.5 | 104% (inactive) | 95.5% (inactive) | 83.6% (inactive) | 109% (inactive) | 17.3% (inactive) | 92 | 109 | -5.47% (inactive) | -6.77% (inactive)
21 | COc1ccc(OCCC(=O)NCc2ccccc2)cc1 | 103 | 105% (inactive) | 103% (inactive) | 95.7% (inactive) | 103% (inactive) | 19.8% (inactive) | 83.3 | 103 | -3.2% (inactive) | 2.9% (inactive)
22 | C#CCN1C(=O)C(O)(CC(=O)c2cccc(OC)c2)c2ccccc21 (stereo not given) | 100 | 84% (inactive) | 100% (inactive) | 93.3% (inactive) | 21.7% (active) | -16.6% (inactive) | 38.3 | 21.7 | -7.03% (inactive) | 1.67% (inactive)
23 | Fc1ccccc1C(c1nnnn1Cc1ccc2c(c1)OCO2)N1CCN(Cc2ccccc2)CC1 (stereo not given) | 121 | 88% (inactive) | 121% (inactive) | 69.6% (inactive) | 89.3% (inactive) | -7.54% (inactive) | 96.9 | 89.3 | 2.16% (inactive) | -4.13% (inactive)
24 | COc1ccc(Cn2nnnc2C(c2cc3cc(C)cc(C)c3[nH]c2=O)N2CCOCC2)cc1 (stereo not given) | 108 | 94.5% (inactive) | 108% (inactive) | 117% (inactive) | 99.4% (inactive) | 11.9% (inactive) | 87.4 | 99.4 | -7.47% (inactive) | 0.32% (inactive)
25 | CC(=O)c1c(NCCc2ccccc2)cc(C)oc1=O | 99.5 | 86% (inactive) | 99.5% (inactive) | 119% (inactive) | 101% (inactive) | 9.25% (inactive) | 91.5 | 101 | -2.57% (inactive) | -4.83% (inactive)
26 | COc1cc(OC)cc(C(=O)NCc2n[nH]c(=S)n2-c2ccccc2OC)c1 | 97 | 88% (inactive) | 97% (inactive) | 109% (inactive) | 89.4% (inactive) | 0.11% (inactive) | 89.3 | 89.4 | -7.16% (inactive) | -1.33% (inactive)
27 | C=CCn1c(COc2ccccc2)nnc1SCC(=O)C(C)(C)C | 78 | 107% (inactive) | 78% (inactive) | 102% (inactive) | 97.8% (inactive) | 5.13% (inactive) | 92.6 | 97.8 | -1.95% (inactive) | -4.67% (inactive)
28 | O=C(c1ccc(COc2c(F)c(F)c(F)c(F)c2F)o1)N1CCOCC1 | 111 | 98.5% (inactive) | 111% (inactive) | 100% (inactive) | 88% (inactive) | 7.68% (inactive) | 80.3 | 88 | -5.81% (inactive) | 6.98% (inactive)
29 | O=C(CN1C(=O)c2ccccc2C1=O)NCC1COc2ccccc2O1 (stereo not given) | 98 | 110% (inactive) | 98% (inactive) | 95.1% (inactive) | 102% (inactive) | 5.31% (inactive) | 97.1 | 102 | 2.11% (inactive) | 12.5% (inactive)
30 | CN(C)CCCNC(=O)c1ccc(CN(c2ccccc2)S(C)(=O)=O)cc1 | 97.5 | 96% (inactive) | 97.5% (inactive) | 86.4% (inactive) | 92.1% (inactive) | 3.06% (inactive) | 89 | 92.1 | 0.91% (inactive) | -7.87% (inactive)
31 | CC(=O)NC(Cc1ccccc1)C(=O)NC1CCN(C(=O)c2cnccn2)CC1 (stereo not given) | 122 | 88% (inactive) | 122% (inactive) | 104% (inactive) | 96.2% (inactive) | 1.21% (inactive) | 95 | 96.2 | -4.86% (inactive) | 8.52% (inactive)
32 | CCOC(=O)c1ccccc1NC(=O)c1ccc(NS(C)(=O)=O)cc1 | 93.5 | 83.5% (inactive) | 93.5% (inactive) | 97% (inactive) | 80.7% (inactive) | -1.98% (inactive) | 82.7 | 80.7 | -4.53% (inactive) | -3.81% (inactive)

From PubChem BioAssay
